This excerpt belongs to a sample that is enriched for hits.
HUVEC prolif 384 = blocks proliferation of human endothelial cells | HUVEC proliferation, CellTiter-Glo luminescence, 72 h; active compounds read low | viability, % at 10 µM (by protocol) | 86,000 tested, 1.1% active | AID 648;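 active = viability at or below 30%; inactive = viability above 30%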;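 note: 100% = median luminescence of DMSO-only cell control wells on each plate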
H69AR growth 86K = growth inhibitors of human H69AR lung tumor cells. H69AR lung tumor viability, ATP luminescence, 72 h; active compounds read low. viability, % at 10 µM. 85,000 tested, 6% active. AID 598;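 active = viability at or below 40%; inactive = viability above 40%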;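 note: multidrug resistant small cell line overexpressing MRP-1 efflux transporter; 100% = mean luminescence of untreated control wells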
HCT116 bCat-KO = beta-catenin-lacking colon tumor cell growth suppression; viability, % at 10 µM; HCT116 beta-catenin knockout viability, CellTiter-Glo, 60 h; active compounds read low; 140,000 tested, 1.5% active; AID 818;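 active = viability at or under a set limit, the compound median less 4 SD, cut at about 6% in these data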;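 note: 0% = Hyamine 1622 control at 20 µM and 100% = untreated cell control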
PTEN del growth = PTEN-deleted cell growth suppression; 140,000 tested, 1.2% active; viability, % at 10 µM; HCT116 PTEN-null viability, CellTiter-Glo, 60 h; active compounds read low; AID 827;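 active = viability at or below a set limit, 4 SD under the median of all tested compounds, cut at about 3.7% in these data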;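 note: PTEN knockout HCT116 line with beta catenin targeted HCT116 as companion control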
Fibroblast inh = blocks proliferation of human lung fibroblasts; AID 719; 85,000 tested, 1.1% active; viability, % at 10 µM; LL 47 human lung fibroblast viability, ATP luminescence; active compounds read low;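 active = viability at or below 50% in the single dose screen; inactive = viability above 50%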;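 note: compound exposure lasted 72 h before the ATP readout; 100% = median luminescence of untreated cell-only wells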
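Times – overnight cell rest, 72 h compound treatment at 37 °C · Test system – human lung fibroblast line LL 47, low passage · Amount – 1,150 cells in each well · Controls – cell-only wells, no compound · Doses – 0.1% DMSO in all compound wells · Measured by – CellTiter-Glo luminescence · Buffer or medium – IMEM plus 15% FBS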
An asterisk follows results filed as active.

`Fc1ccc(Nc2nc(N3CCOCC3)c3ccccc3n2)cc1` gave HUVEC prolif 384 65, H69AR growth 86K 35* and Fibroblast inh 91.
`O=C(N/N=C\c1cccc(OC(=O)c2ccco2)c1)c1ccc2c(c1)OCO2` gave HCT116 bCat-KO 81 and PTEN del growth 79.
For CN(C)c1ccc(NC(=O)Nc2ccc3snnc3c2)cc1 the results were HUVEC prolif 384 93, H69AR growth 86K 79, HCT116 bCat-KO 99, PTEN del growth 104 and Fibroblast inh 103.
Cc1cc(C)c2nc(C(F)(F)F)nc(NCCCN3CCOCC3)c2c1 was read as HUVEC prolif 384 6.4*, H69AR growth 86K 8.9*, HCT116 bCat-KO 23, PTEN del growth 38 and Fibroblast inh 51.
For CCOc1ccc(C(=O)Nc2ccc(NC(=O)c3ccco3)c(Cl)c2)cc1Cl the results were HUVEC prolif 384 31, H69AR growth 86K 14*, HCT116 bCat-KO 15, PTEN del growth 13 and Fibroblast inh 66.
C=C(C)CN1CCN(c2c(CCC#N)c(C)c(C#N)c3nc4ccccc4n23)CC1 was read as HUVEC prolif 384 74, H69AR growth 86K 38*, HCT116 bCat-KO 2.9*, PTEN del growth 3.1* and Fibroblast inh 69.
CCCC1C2C(=O)N(c3ccccc3OCC)C(=O)C2ON1c1ccccc1 (configuration not stated) was read as HUVEC prolif 384 85, H69AR growth 86K 84, HCT116 bCat-KO 87, PTEN del growth 93 and Fibroblast inh 94.
`CC1(C)CC(=O)C2=C(C1)OC(N)=C(C#N)C21C(=O)N2CCCc3cccc1c32` (configuration not stated) gave HUVEC prolif 384 108, H69AR growth 86K 91, HCT116 bCat-KO 96, PTEN del growth 97 and Fibroblast inh 100.
Screening Cc1c(-c2ccccc2)oc2c(C(=O)N3CCN(c4ccc([N+](=O)[O-])cc4)CC3)cccc2c1=O returned HCT116 bCat-KO 75 and PTEN del growth 67.
Screening CCCCNC(=O)C(C#N)c1nc2ccccc2nc1N1CCCC1 (configuration not stated) returned HUVEC prolif 384 105, H69AR growth 86K 100, HCT116 bCat-KO 97, PTEN del growth 90 and Fibroblast inh 96.
For COc1nc(Nc2ccc(O)cc2)nc(OC(C(F)(F)F)C(F)(F)F)n1 the results were HUVEC prolif 384 95, H69AR growth 86K 87, HCT116 bCat-KO 85, PTEN del growth 75 and Fibroblast inh 92.
Screening Cc1ccc(-c2nn3c(C)nnc3s2)cc1NC(=O)CSc1ccc(Cl)cc1 returned HUVEC prolif 384 29*, H69AR growth 86K 93, HCT116 bCat-KO 99, PTEN del growth 96 and Fibroblast inh 80.
`CCN1CCN(c2ncc3c(n2)CC(c2cc(OC)c(OC)c(OC)c2)CC3=O)CC1` (configuration not stated) gave HUVEC prolif 384 51, H69AR growth 86K 17*, HCT116 bCat-KO 15, PTEN del growth 18 and Fibroblast inh 51.
For O=c1[nH]c(N/N=C/c2ccccc2Br)nnc1-c1ccccc1 the results were HCT116 bCat-KO 84 and PTEN del growth 96.
For COCc1ccc(O)c2ncccc12 the results were HUVEC prolif 384 6.0*, H69AR growth 86K 1.1*, HCT116 bCat-KO 2.2*, PTEN del growth 2.1* and Fibroblast inh 3.0*.
`Cc1ccc(C)c(N2CCN(C(=O)c3ccc(CS(=O)(=O)c4ccccc4C)o3)CC2)c1` gave HUVEC prolif 384 54, H69AR growth 86K 15*, HCT116 bCat-KO 16, PTEN del growth 21 and Fibroblast inh 78.
O=[N+]([O-])c1ccc(O)c2ncccc12 was read as HCT116 bCat-KO 4.1* and PTEN del growth 4.
Screening C=CCn1c(SCC(=O)NCc2ccc3c(c2)OCO3)nc2scc(-c3ccccc3)c2c1=O returned HUVEC prolif 384 83, H69AR growth 86K 66, HCT116 bCat-KO 78, PTEN del growth 79 and Fibroblast inh 102.
For CCOc1cc(-n2cnnn2)c(OCC)cc1NC(=O)c1cc2ccc(N(CC)CC)cc2oc1=O the results were HUVEC prolif 384 34, H69AR growth 86K 13* and Fibroblast inh 86.

Screening results deposited in PubChem by SRMLSC.
